Here are results for 25 molecules from ChEMBL document CHEMBL4196040, “Discovery of carbazole carboxamides as novel RORγt inverse agonists” (Eur J Med Chem, 2018).

The target in data set [1] is T1, Nuclear receptor ROR-gamma (Homo sapiens, UniProt P51449).
T1 sequence (P51449 whole entry): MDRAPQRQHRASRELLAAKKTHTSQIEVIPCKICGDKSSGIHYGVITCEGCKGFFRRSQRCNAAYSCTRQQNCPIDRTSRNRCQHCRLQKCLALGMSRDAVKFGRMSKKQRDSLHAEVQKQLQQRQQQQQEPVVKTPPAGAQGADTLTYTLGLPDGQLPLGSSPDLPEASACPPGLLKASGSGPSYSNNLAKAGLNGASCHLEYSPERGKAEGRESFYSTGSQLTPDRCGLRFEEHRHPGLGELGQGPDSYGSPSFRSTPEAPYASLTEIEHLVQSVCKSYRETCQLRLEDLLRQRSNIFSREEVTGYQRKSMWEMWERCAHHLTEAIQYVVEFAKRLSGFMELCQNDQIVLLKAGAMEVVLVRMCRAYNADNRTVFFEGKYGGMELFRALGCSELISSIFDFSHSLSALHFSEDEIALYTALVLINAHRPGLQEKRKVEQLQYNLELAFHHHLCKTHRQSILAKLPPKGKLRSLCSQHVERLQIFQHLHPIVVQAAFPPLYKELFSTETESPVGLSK
As to the kind of experiment: Inverse agonist activity at APC-labeled RORgammat LBD (unknown origin) assessed as inhibition of N-(2-chloro-6-fluorobenzyl)-N-((20-methoxy-[1,10-biphenyl]-4-yl)methyl)benzenesulfonamide -induced co-activator europium-labeled SRC1 peptide recruitment after 1 hr by LANCE-FRET assay.

Data set [2] is described as follows: Inhibition of mouse splenocytes-derived CD4+ Th17 cell differentiation assessed as reduction in IL-17 production at 0.3 uM by flow cytometry relative to control. Format: functional. The essentials: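 CD4+ T cells were taken from mouse splenocytes by negative selection and skewed to Th17 over 4 days with anti-CD3 0.25 μg/mL, anti-CD28 1 μg/mL, anti-IFN-γ and anti-IL-4 2 μg/mL each, TGF-β 5 ng/mL and IL-6 20 ng/mL. Compound or DMSO was added on day 0. IL-17+ CD4+ cells were measured by intracellular staining and flow cytometry.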

The nature of data set [3]: Intrinsic clearance in mouse liver microsomes. Format: ADME, microsome.
In data set [4] the target is T2, Nuclear receptor ROR-gamma (Homo sapiens) (UniProt P51449).
T2 sequence (whole entry): T1 sequence (P51449 whole entry)
As to the kind of experiment: Agonist activity at APC-labeled RORgammat LBD (unknown origin) assessed as co-activator europium-labeled SRC1 peptide recruitment after 1 hr by LANCE-FRET assay relative to control.

In the case of `CCn1c2ccc(F)cc2c2cc(C(=O)NCc3ccc(S(=O)(=O)CC)cc3)ccc21`, the IC50 in data set [1] (read-out: IC50) came out at 156 nM. Moreover, the inhibition at 0.3 µM in data set [2] is 45.9%. The molecule further came in with a CLint in data set [3] of 0.348 mL/min/g.
Consider `CCn1c2c(c3cc(C(=O)NCc4ccc(S(=O)(=O)CC)cc4)ccc31)CCC2`, for which the IC50 in data set [1] (read-out: IC50) was found to be 1320 nM.
Regarding `CCn1c2ccccc2c2cc(C(=O)NCc3ccc(S(=O)(=O)NC)cc3)ccc21`, in data set [1] (read-out: IC50), the IC50 is 313 nM.
As for `CCS(=O)(=O)c1ccc(CNC(=O)c2ccc3c(c2)c2ccccc2n3CC2CCCCC2)cc1`, in data set [1] (read-out: IC50), the IC50 worked out at 33.5 nM. Also, the Emax in data set [4] stood at 54%.
Take `CCS(=O)(=O)c1ccc(CNC(=O)c2ccc3c(c2)c2ccccc2n3CC(C)C)cc1`: the IC50 in data set [1] (read-out: IC50) was determined as 69.6 nM.
`CCS(=O)(=O)c1ccc(CNC(=O)c2ccc3c(c2)c2ccccc2n3C)cc1`: the half-maximal inhibitory concentration (IC50) in data set [1] (read-out: IC50) was 566 nM.
As to `CCS(=O)(=O)c1ccc(CNC(=O)c2ccc3c(c2)c2ccccc2n3CC2CC2)cc1`, the IC50 in data set [1] (read-out: IC50) worked out at 81.9 nM.
`CCn1c2ccccc2c2cc(C(=O)NCc3ccc(S(C)(=O)=O)cc3)ccc21`: the IC50 in data set [1] (read-out: IC50) was 1100 nM.
Regarding `CCn1c2ccc(C)cc2c2cc(C(=O)NCc3ccc(S(=O)(=O)CC)cc3)ccc21`, in data set [1] (read-out: IC50), the IC50 was determined as 47.8 nM. In addition, the inhibition at 0.3 µM in data set [2] turned out to be 43.6%. For the same molecule, the CLint in data set [3] was 0.368 mL/min/g.
For `CCn1c2ccc(C(=O)NCc3ccc(S(=O)(=O)CC)cc3)cc2c2ncccc21`, the IC50 in data set [1] (read-out: IC50) stood at 3000 nM.
Take `CCn1c2ccccc2c2cc(NC(=O)CNC(=O)Cc3ccc(S(=O)(=O)CC)cc3)ccc21`: the IC50 in data set [1] (read-out: IC50) came out at 7670 nM.
Turning to `CCS(=O)(=O)c1ccc(CNC(=O)c2ccc3[nH]c4ccccc4c3c2)cc1`, the IC50 in data set [1] (read-out: IC50) was determined as 5400 nM.
For the molecule `CCS(=O)(=O)c1ccc(CNC(=O)c2ccc3c(c2)c2ccccc2n3CC2CCC2)cc1`, in data set [1] (read-out: IC50), the IC50 worked out at 54.9 nM.
In the case of `CCS(=O)(=O)c1ccc(CNC(=O)c2ccc3c(c2)c2ccccc2n3C(C)C)cc1`, the IC50 in data set [1] (read-out: IC50) worked out at 358 nM.
For the molecule `CCn1c2ccccc2c2cc(C(=O)NCc3ccc(S(=O)(=O)CC)cn3)ccc21`, the IC50 in data set [1] (read-out: IC50) came out at 1220 nM.
As to `CCn1c2ccccc2c2cc(NC(=O)Cc3ccc(S(=O)(=O)CC)cc3)ccc21`, the IC50 in data set [1] (read-out: IC50) was 170 nM.
In the case of `CCn1c2ccccc2c2cc(C(=O)NCc3ccc(S(=O)(=O)CC)cc3)ccc21`, the 50% inhibitory concentration (IC50) in data set [1] (read-out: IC50) turned out to be 167 nM. The inhibition at 0.3 µM in data set [2] turned out to be 40%. Further, the CLint in data set [3] worked out at 0.305 mL/min/g.
Turning to `CCn1c2ccccc2c2cc(NC(=O)NCc3ccc(S(=O)(=O)CC)cc3)ccc21`, in data set [1] (read-out: IC50), the IC50 was found to be 16200 nM.
As for `CCCn1c2ccccc2c2cc(C(=O)NCc3ccc(S(=O)(=O)CC)cc3)ccc21`, in data set [1] (read-out: IC50), the IC50 came to 138 nM.
Turning to `CCn1c(C)c(C)c2cc(C(=O)NCc3ccc(S(=O)(=O)CC)cc3)ccc21`, the IC50 in data set [1] (read-out: IC50) stood at 914 nM.
`CCn1c2c(c3cc(C(=O)NCc4ccc(S(=O)(=O)CC)cc4)ccc31)CCCC2`: the IC50 in data set [1] (read-out: IC50) is 426 nM.
In the case of `CCn1c2ccccc2c2cc(C(=O)NCC(C)NC(=O)Cc3ccc(S(=O)(=O)CC)cc3)ccc21` (centres undefined), the IC50 result in data set [1] is given as “Not Active”.
Turning to `CCn1c2ccc(Cl)cc2c2cc(C(=O)NCc3ccc(S(=O)(=O)CC)cc3)ccc21`, the IC50 in data set [1] (read-out: IC50) stood at 58.5 nM. In data set [2], the inhibition at 0.3 µM was 58.8%. In data set [3], the CLint is 0.197 mL/min/g.
For the molecule `CCCS(=O)(=O)c1ccc(CNC(=O)c2ccc3c(c2)c2ccccc2n3CC)cc1`, the concentration for half-maximal inhibition (IC50) in data set [1] (read-out: IC50) is 1450 nM.
On the same count and under the same terms, to `CCn1ccc2cc(C(=O)NCc3ccc(S(=O)(=O)CC)cc3)ccc21` belongs 5160 nM.
